Data: ChEMBL document CHEMBL2203119, “Synthesis of retinoid enhancers based on 2-aminobenzothiazoles for anti-cancer therapy” (Bioorg Med Chem, 2012)
Active and inactive are the calls of the source. The calls are words filed in the database; no cut-off is given here.

Experiments:
[1] = Upregulation of RARbeta2 mRNA expression in human BE(2)-C cells transfected with full-length human cloned RARbeta2 expressing pMEP4 vector at 1 uM after 24 hrs by quantitative real time PCR analysis relative to control; type: functional, cell-based
In short: (§1)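 RARβ-pMEP4 BE(2)-C cells attached 24 h in duplicate wells of 6-well plates, then exposed 24 h to compound (1 or 10 μM), 13-cis-retinoic acid (10 μM), AC261066 (10 nM) or DMSO (0.05%). Total RNA isolated, RARβ2 mRNA quantified by real-time PCR as fold change versus control.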

[2] = system: SH-SY5Y; test: Anticancer activity against retinoid-sensitive human SH-SY5Y cells assessed as reduction of cell viability at 0.1 uM after 96 hrs by alamar blue assay; type: functional
In short: (§2)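 Alamar blue (resazurin) viability assay in SH-SY5Y or MDA-MB-231 cells grown in DMEM/L-glutamine/10% FCS, 37 °C, 5% CO2. After 24 h attachment in 6 replicate wells, cells were continuously exposed to serial dilutions for 96 h. Absorbance at 570 nm was read at 0 h and 5 h after reagent addition. Viability is % of matched 0.5% DMSO controls; mean ± SEM, three independent experiments.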

[3] = Cytotoxicity against human MRC5 cells assessed as reduction of cell viability at 1 uM after 96 hrs by alamar blue assay; type: cell-based; conditions: read-out: INH
In short: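 MRC-5 cells attached 24 h in 96-well plates, exposed to compound at 1 μM for 96 h. Viability by Alamar blue absorbance at 570 nm versus DMSO (0.5%) control.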

[4] = Anticancer activity against human BE(2)-C cells transfected with full-length human cloned RARbeta2 expressing pMEP4 vector assessed as reduction of cell viability at 1 uM after 72 hrs by Alamar blue assay; type: functional
In short: (§3)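 BE(2)-C neuroblastoma cells stably carrying RARβ cDNA in pMEP4 episomal vector, or empty pMEP4, in DMEM with L-glutamine and 10% FCS at 37 °C, 5% CO2. Cells attached 24 h in 96-well plates, then treated 72 h. Alamar blue absorbance at 570 nm, viability expressed as percentage of negative control.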

[5] = Anticancer activity against human BE(2)-C cells transfected with pMEP4 empty vector assessed as reduction of cell viability at 1 uM after 72 hrs by Alamar blue assay; type: functional; in short: as §3
[6] = system: MDA-MB-231; test: Anticancer activity against retinoid-resistant human MDA-MB-231 cells assessed as reduction of cell viability at 1 uM after 96 hrs by alamar blue assay; type: functional; conditions: MDA-MB-231, 96 h; in short: as §2
[7] = system: SH-SY5Y; test: Anticancer activity against retinoid-sensitive human SH-SY5Y cells assessed as reduction of cell viability at 1 uM after 96 hrs by alamar blue assay; type: functional; in short: as §2
[8] = Anticancer activity against human BE(2)-C cells transfected with full-length human cloned RARbeta2 expressing pMEP4 vector assessed as reduction of cell viability at 20 uM after 72 hrs by Alamar blue assay; type: functional; in short: as §3
[9] = Anticancer activity against human BE(2)-C cells transfected with pMEP4 empty vector assessed as reduction of cell viability at 20 uM after 72 hrs by Alamar blue assay; type: functional; in short: as §3
[10] = system: SH-SY5Y; test: Anticancer activity against retinoid-sensitive human SH-SY5Y cells assessed as cell viability at 0.01 to 100 uM after 96 hrs by alamar blue assay; type: functional, cell-based; in short: as §2
[11] = Anticancer activity against human BE(2)-C cells transfected with full-length human cloned RARbeta2 expressing pMEP4 vector assessed as reduction of cell viability at 5 uM after 96 hrs by Alamar blue assay relative to compound treated pMEP4 empty vector cloned cells; type: functional
In short: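 RARβ-pMEP4 and empty-vector BE(2)-C cells attached 24 h in 96-well plates, then exposed to ligand at 5 μM for 96 h. Alamar blue absorbance read at 570 nm. Viability of RARβ-transfected cells expressed relative to empty-vector cells. Mean ± SEM from at least three replicates.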

[12] = Upregulation of RARbeta2 mRNA expression in human BE(2)-C cells transfected with full-length human cloned RARbeta2 expressing pMEP4 vector at 10 uM after 24 hrs by quantitative real time PCR analysis relative to control; type: functional, cell-based; in short: as §1
[13] = Anticancer activity against human BE(2)-C cells transfected with full-length human cloned RARbeta2 expressing pMEP4 vector assessed as reduction of cell viability at 10 uM after 72 hrs by Alamar blue assay; type: functional; in short: as §3
[14] = Anticancer activity against human BE(2)-C cells transfected with pMEP4 empty vector assessed as reduction of cell viability at 10 uM after 72 hrs by Alamar blue assay; type: functional; in short: as §3
[15] = Upregulation of RARbeta2 mRNA expression in human BE(2)-C cells transfected with full-length human cloned RARbeta2 expressing pMEP4 vector at 10 nM after 24 hrs by quantitative real time PCR analysis relative to control; type: functional, cell-based; in short: as §1
[16] = system: SH-SY5Y; test: Anticancer activity against retinoid-sensitive human SH-SY5Y cells assessed as reduction of cell viability at 10 uM after 96 hrs by alamar blue assay; type: functional; in short: as §2
[17] = system: MDA-MB-231; test: Anticancer activity against retinoid-resistant human MDA-MB-231 cells assessed as reduction of cell viability at 20 uM after 96 hrs by alamar blue assay; type: functional; conditions: MDA-MB-231, 96 h; in short: as §2
[18] = system: SH-SY5Y; test: Anticancer activity against retinoid-sensitive human SH-SY5Y cells assessed as reduction of cell viability at 20 uM after 96 hrs by alamar blue assay; type: functional; in short: as §2

`O=C(Cc1c[nH]c2ccccc12)Nc1nc2ccccc2s1` showed a fold change (FC) [1] of 2.1, an inhibition at 0.1 µM [2] of 12% and a cytotoxicity at 96 h, 1 µM [3] of 20%. For the same compound, the inhibition at 1 µM [4] was 50%, the inhibition at 1 µM [5] was 38% and the inhibition at 1 µM [6] was 58%. For the same compound, the inhibition at 1 µM [7] was 55%.

With `CCOc1ccc2nc(NC(=O)Cc3c[nH]c4ccccc34)sc2c1` the inhibition at 20 µM [8] was 39% and the inhibition at 20 µM [9] was 29%.

With `O=C(Nc1nc2ccccc2s1)C(=O)c1c[nH]c2ccccc12` the Activity [10] was “inactive”.

`Cn1cnnc1SCc1nnc(-c2ccc(Br)s2)o1` gave an inhibition at 5 µM [11] of 20%.

`O=C(CCSc1ccccc1)Nc1ccc(-c2cn3ccsc3n2)cc1` gave an inhibition at 5 µM [11] of 20%.

For `Cc1cccc2sc(NC(=O)CNC(=O)Cc3ccccc3)nc12`, the inhibition at 5 µM [11] was 20%.

For `CC1=C(/C=C/C(C)=C/C=C/C(C)=C\C(=O)O)C(C)(C)CCC1` [ISOTRETINOIN], the fold change (FC) [12] was 9.3 and the cytotoxicity at 96 h, 1 µM [3] was 10%.

In the case of `Cc1cc(C(=O)CSc2nnnn2C2CC2)c(C)n1C1CC1`, the inhibition at 5 µM [11] is reported as 20%.

For `Cc1nnc(SCc2nnc(-c3cccs3)o2)n1-c1ccccc1`, the inhibition at 5 µM [11] was 20%.

In the case of `Cc1ccc(NC(=O)c2cc3c(C)nn(CC(C)C)c3s2)c(O)c1`, the inhibition at 5 µM [11] is reported as 20%.

In the case of `O=C(Cc1c[nH]c2ccccc12)Nc1nc2ccc(Cl)cc2s1`, the inhibition at 20 µM [8] is reported as 48% and the inhibition at 20 µM [9] is reported as 43%.

Work on `O=C(CCc1c[nH]c2ccccc12)Nc1nc2ccccc2s1` yielded a fold change (FC) [12] of 1.5, an Activity [13] of 53% and an Activity [14] of 38%.

`CCCCOCCOc1nc(-c2ccc(C(=O)O)c(F)c2)sc1C` gave a fold change (FC) [15] of 2.7.

`Cc1nn(CC(C)C)c2sc(C(=O)Nc3nc4ccccc4[nH]3)cc12` showed an inhibition at 5 µM [11] of 20%.

In the case of `N[C@@H](Cc1ccccc1)C(=O)NCC(=O)Nc1nc2ccccc2s1`, the inhibition at 10 µM [16] is reported as 13%, the inhibition at 20 µM [17] is reported as 50% and the inhibition at 20 µM [18] is reported as 50%.

For `CC1(C)Cc2cccc(OCc3nnc(-c4ccccc4)o3)c2O1`, the inhibition at 5 µM [11] was 20%.
